Results published in ChEMBL document CHEMBL1141603, “2-aryloxy-4-alkylaminopyridines: discovery of novel corticotropin-releasing factor 1 antagonists” (J Med Chem, 2008).
Converted amounts (≈) assume the structure as drawn. Each block holds one molecule with its values, some of them ahead of it. The source made the active and inactive calls. The calls are words filed in the database; no cut-off is given here.

Legend:
[1] = target: T1, Corticotropin-releasing factor receptor 1 (Rattus norvegicus, UniProt P35353); assay: (§1) Displacement of [125I]oCRF from rat CRF1 after 2 hrs by Betaplate scintillation counter
T1 sequence (P35353 whole entry): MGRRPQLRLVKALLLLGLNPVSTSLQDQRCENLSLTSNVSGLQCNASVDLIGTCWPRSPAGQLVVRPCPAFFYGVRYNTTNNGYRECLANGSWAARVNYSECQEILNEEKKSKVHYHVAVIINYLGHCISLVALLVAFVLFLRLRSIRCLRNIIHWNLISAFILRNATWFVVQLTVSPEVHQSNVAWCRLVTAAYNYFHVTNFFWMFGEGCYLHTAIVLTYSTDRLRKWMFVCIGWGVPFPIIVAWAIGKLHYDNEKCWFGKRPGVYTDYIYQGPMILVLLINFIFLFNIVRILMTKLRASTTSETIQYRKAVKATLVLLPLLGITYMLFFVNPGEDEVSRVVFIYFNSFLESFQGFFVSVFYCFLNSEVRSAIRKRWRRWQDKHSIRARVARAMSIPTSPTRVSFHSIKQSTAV

Rattus norvegicus [2] = assay: Ex vivo displacement of [125I]oCRF from CRF1 receptor in Sprague-Dawley rat pituitary at 3.2 mg/kg, po after 2 hrs by Betaplate scintillation counter; type: functional
Outline: (§2)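 Male Sprague–Dawley rats (200–300 g) dosed orally 3.2 mg/kg; killed usually 1 h later, brain and pituitary frozen. Tissue at 25 mg wet wt/mL in PIPES pH 7.0 buffer with MgCl2, EGTA, bacitracin, aprotinin, incubated with 40 pM 125I-oCRF 2 h at room temperature; nonspecific with 1 µM rat/human CRF. Pellets centrifuged, rinsed, filtered, scintillation counted.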

Rattus norvegicus [3] = assay: Ex vivo displacement of [125I]oCRF from CRF1 receptor in Sprague-Dawley rat brain cortex at 3.2 mg/kg, po after 2 hrs by Betaplate scintillation counter; type: functional; outline: as §2
[4] = Oral bioavailability in fasted Beagle dog at 5.0 mg/kg; type: ADME, organism-based, Canis lupus familiaris; settings: in vivo
Outline: (§3)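 Fasted beagles (fasted ~21 h, food ~3.5 h postdose) gavaged with drug suspended in 0.1% methyl cellulose pH 2. Jugular serum taken 0.25–24 h, GC-MS quantitation (LLOQ 1.0 ng/mL). Cmax and Tmax from observed profiles; F = (dose i.v.·AUC p.o.)/(dose p.o.·AUC i.v.), AUC by linear trapezoid with log-linear extrapolation.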

[5] = Tmax in fed Beagle dog at 5.0 mg/kg, po; type: ADME, organism-based, Canis lupus familiaris; parameters: dose 5 mg/kg, route oral; settings: in vivo
Outline: (§4)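 Beagles fed one can of wet dog food 1 h before gavage of drug suspended in 0.1% methyl cellulose pH 2. Serum from jugular venipuncture at 0.25–24 h postdose, GC-MS analysis (LLOQ 1.0 ng/mL). Bioavailability = dose-normalized oral AUC(0–∞) over i.v. AUC(0–∞).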

[6] = Clearance in Beagle dog at 1.0 mg/kg, iv; type: ADME, organism-based, Canis lupus familiaris; parameters: dose 1 mg/kg, route intravenous; settings: in vivo
Outline: (§5)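 Four beagles (2 male, 2 female, 8–15 kg), 1.0 mg/kg into cephalic vein; fasted ~21 h predose, fed ~3.5 h postdose. Serum sampled from jugular at 0.083–24 h, assayed by GC-MS (LLOQ 1.0 ng/mL). Noncompartmental: linear trapezoid AUC/AUMC, kel from log-linear terminal slope, t1/2 = 0.693/kel, CL = dose/AUC, VDss = CL·AUMC/AUC, VDγ = CL/kel.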

[7] = Volume of distribution at steady state in Beagle dog at 1.0 mg/kg, iv; type: ADME, organism-based, Canis lupus familiaris; parameters: dose 1 mg/kg, route intravenous; settings: in vivo, read-out: Vdss; outline: as §5
[8] = Oral bioavailability in fed Beagle dog at 5.0 mg/kg; type: ADME, organism-based, Canis lupus familiaris; settings: in vivo; outline: as §4
[9] = Half life at terminal elimination phase in Beagle dog at 1.0 mg/kg, iv; type: ADME, organism-based, Canis lupus familiaris; parameters: dose 1 mg/kg, route intravenous; settings: in vivo; outline: as §5
[10] = Cmax in fasted Beagle dog at 5.0 mg/kg, po; type: ADME, organism-based, Canis lupus familiaris; parameters: dose 5 mg/kg, route oral; settings: in vivo; outline: as §3
[11] = Tmax in fasted Beagle dog at 5.0 mg/kg, po; type: ADME, organism-based, Canis lupus familiaris; parameters: dose 5 mg/kg, route oral; settings: in vivo; outline: as §3
[12] = Volume of distribution at terminal elimination phase in Beagle dog at 1.0 mg/kg, iv; type: ADME, organism-based, Canis lupus familiaris; parameters: dose 1 mg/kg, route intravenous; settings: in vivo; outline: as §5
[13] = Cmax in fed Beagle dog at 5.0 mg/kg, po; type: ADME, organism-based, Canis lupus familiaris; parameters: dose 5 mg/kg, route oral; settings: in vivo; outline: as §4
[14] = Cmax in fed Beagle dog at 1.0 mg/kg, po; type: ADME, organism-based, Canis lupus familiaris; parameters: dose 1 mg/kg, route oral; settings: in vivo; outline: as §4
Rattus norvegicus [15] = assay: Inhibition of CRF-induced startle response in Sprague-Dawley rat at 17.8 mg/kg, po; type: functional, organism-based; parameters: dose 17.8 mg/kg
Outline: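 CRF 1 µg given icv to rats to enhance acoustic startle; compound dosed p.o. beforehand, with baseline startle also recorded.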

[16] = Tmax in fed Beagle dog at 1.0 mg/kg, po; type: ADME, organism-based, Canis lupus familiaris; parameters: dose 1 mg/kg, route oral; settings: in vivo; outline: as §4
Rattus norvegicus [17] = species on record: Rattus norvegicus; assay: Inhibition of CRF-induced […] of HPA axis in Sprague-Dawley rat assessed as increase in ACTH levels by radioimmunoassay; type: functional; settings: read-out: MED
Outline: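 Oral pretreatment in rats, N = 10 per group, then i.v. CRF 4 µg/kg; plasma ACTH measured. Minimum effective dose versus CRF alone by one-way ANOVA with Dunnett's post hoc test, p < 0.05.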

[18] = Solubility at pH 7; type: physicochemical; settings: buffer
[19] = Oral bioavailability in fasted Beagle dog at 1.0 mg/kg; type: ADME, organism-based, Canis lupus familiaris; settings: in vivo; outline: as §3
Rattus norvegicus [20] = assay: Inhibition of fear-potentiated startle response in Sprague-Dawley rat at 10 mg/kg, po; type: functional, organism-based; parameters: dose 10 mg/kg
[21] = Oral bioavailability in fed Beagle dog at 1.0 mg/kg; type: ADME, organism-based, Canis lupus familiaris; settings: in vivo; outline: as §4
[22] = target: T2, Corticotropin-releasing factor receptor 2 (Homo sapiens, UniProt Q13324); assay: Binding affinity for human CRF2 receptor; settings: read-out: Ki app
T2 sequence (Q13324 whole entry): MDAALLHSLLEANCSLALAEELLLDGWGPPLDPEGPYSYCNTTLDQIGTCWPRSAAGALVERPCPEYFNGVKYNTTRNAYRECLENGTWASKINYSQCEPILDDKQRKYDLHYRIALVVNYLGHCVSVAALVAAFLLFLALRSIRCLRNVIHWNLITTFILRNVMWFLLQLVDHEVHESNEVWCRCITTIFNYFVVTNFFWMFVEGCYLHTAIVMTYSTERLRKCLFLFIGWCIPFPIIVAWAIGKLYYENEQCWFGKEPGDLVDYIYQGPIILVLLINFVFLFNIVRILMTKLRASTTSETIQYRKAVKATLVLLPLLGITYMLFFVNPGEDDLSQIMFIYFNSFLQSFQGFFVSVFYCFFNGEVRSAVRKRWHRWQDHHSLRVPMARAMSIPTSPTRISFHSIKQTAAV

Rattus norvegicus [23] = assay: Inhibition of CRF-induced exitation of locus coerulus neurons in iv dosed Sprague-Dawley rat; type: functional; settings: read-out: ID50 (the source's name)
[24] = target: T3, Corticotropin-releasing factor receptor 1 (Homo sapiens, UniProt P34998); assay: Antagonist activity at human CRF1 receptor assessed as oCRF-stimulated adenylate cyclase activity after 15 mins by liquid scintillation counting; type: functional; settings: read-out: Ki app
T3 sequence (P34998 whole entry): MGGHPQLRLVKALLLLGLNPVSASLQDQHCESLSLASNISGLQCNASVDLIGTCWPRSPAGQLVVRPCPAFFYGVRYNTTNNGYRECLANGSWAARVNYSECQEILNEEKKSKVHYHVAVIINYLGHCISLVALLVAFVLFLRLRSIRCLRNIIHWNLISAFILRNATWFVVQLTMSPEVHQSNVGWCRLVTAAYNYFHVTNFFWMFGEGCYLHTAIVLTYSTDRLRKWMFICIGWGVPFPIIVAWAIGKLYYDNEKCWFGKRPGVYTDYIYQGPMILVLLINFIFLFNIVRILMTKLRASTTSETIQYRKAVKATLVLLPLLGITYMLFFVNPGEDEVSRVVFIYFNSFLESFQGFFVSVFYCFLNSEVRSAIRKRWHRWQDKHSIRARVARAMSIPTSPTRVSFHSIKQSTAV

[25] = Cmax in fasted Beagle dog at 1.0 mg/kg, po; type: ADME, organism-based, Canis lupus familiaris; parameters: dose 1 mg/kg, route oral; settings: in vivo; outline: as §3
[26] = Dissociation constant, pKa of the compound; type: physicochemical
[27] = Solubility at pH 2.4; type: physicochemical; settings: buffer
[28] = Tmax in fasted Beagle dog at 1.0 mg/kg, po; type: ADME, organism-based, Canis lupus familiaris; parameters: dose 1 mg/kg, route oral; settings: in vivo; outline: as §3
[29] = Metabolic stability in human liver microsomes assessed as half life; type: ADME, Microsome
Rattus norvegicus [30] = assay: Inhibition of fear-potentiated startle response in Sprague-Dawley rat at 0.32 to 3.2 mg/kg, po; type: functional; parameters: scale not given: the % may be the effect or the level left; settings: dose mg/kg 0.32-3.2
[31] = target: T1, Corticotropin-releasing factor receptor 1; assay: Antagonist activity at CRF1 receptor in rat cortical membrane assessed as oCRF-stimulated adenylate cyclase activity after 15 mins by liquid scintillation; type: functional, cell membranes; settings: read-out: Ki app
[32] = Solubility at pH 2; type: physicochemical; settings: buffer
[33] = Fraction unbound ligand in human serum; type: ADME, cell-free
[34] = Intrinsic clearance in human liver microsomes; type: ADME, Microsome
[35] = target: T4, Corticotropin-releasing factor receptor 1 (Rattus norvegicus) (UniProt P35353); assay: as §1
T4 sequence (whole entry): T1 sequence (P35353 whole entry)

IC50 [1]: 5.6 nM
SMILES: CCC(CC)Nc1cc(C)nc(Oc2c(C)cc(Br)cc2C)c1C
inhibition in vivo at 3.2 mg/kg (Rattus norvegicus [2]): 81% | inhibition in vivo at 3.2 mg/kg (Rattus norvegicus [3]): 86%

bioavailability [4]: 3.6% | Tmax [5]: 1.9 h | clearance [6]: 4.1 mL/min/kg | Vd [7]: 1.1 L/kg | bioavailability [8]: 37% | half-life [9]: 8.3 h | Cmax [10]: 187 ng/mL | Tmax [11]: 1.5 h | Vd [12]: 3.1 L/kg | IC50 [1]: 6.8 nM | Cmax [13]: 1740 ng/mL
SMILES: CCC(CC)Oc1cc(C)nc(Oc2c(C)cc(C)cc2C)c1C
inhibition in vivo at 3.2 mg/kg (Rattus norvegicus [2]): 72% | inhibition in vivo at 3.2 mg/kg (Rattus norvegicus [3]): 75%

Activity [35]: inactive
SMILES: CCC(CC)Oc1cc(C)nc(Nc2c(C)cc(C)cc2C)c1C(=O)O

Continued, molecule first:

SMILES: CCC(CC)Oc1cc(C)nc(Nc2c(C)cc(C)cc2C)c1C
IC50 [1]: 3.7 nM

SMILES: CCC(CC)Nc1cc(C)nc(Oc2c(C)cc(C)cc2C)c1C
Cmax [14]: 131 ng/mL | Activity (Rattus norvegicus [15]): Active | Tmax [16]: 2 h | clearance [6]: 17 mL/min/kg | minimal effective dose (Rattus norvegicus [17]): 10 mg/kg | Vd [7]: 5.3 L/kg | solubility [18]: 0.1 µg/mL (≈ 0.000306 mM) | bioavailability [19]: 22% | half-life [9]: 8.8 h | Activity (Rattus norvegicus [20]): Active | bioavailability [21]: 64% | Ki [22]: > 10000 nM | ED50 (Rattus norvegicus [23]): < 0.01 mg/kg | Ki [24]: 12 nM | Vd [12]: 12 L/kg | IC50 [1]: 5.1 nM | Cmax [25]: 46.2 ng/mL | inhibition in vivo at 3.2 mg/kg (Rattus norvegicus [2]): 49% | pKa [26]: 6.9 | inhibition in vivo at 3.2 mg/kg (Rattus norvegicus [3]): 81% | solubility [27]: 5400 µg/mL (≈ 16.5 mM) | Tmax [28]: 1.8 h | half-life [29]: 0.633 h | Activity (Rattus norvegicus [30]): 62% | Ki [31]: 12 nM

SMILES: CCC(CC)Oc1cc(C)nc(Oc2c(C)cc(C)cc2C)c1C.CS(=O)(=O)O
solubility [32]: 3 µg/mL | solubility [18]: 0.2 µg/mL | pKa [26]: 3.6

SMILES: CCC(CC)Nc1cc(C)nc(Oc2c(C)cc(Cl)cc2C)c1C
IC50 [1]: 7.2 nM | inhibition in vivo at 3.2 mg/kg (Rattus norvegicus [2]): 72% | inhibition in vivo at 3.2 mg/kg (Rattus norvegicus [3]): 79% | half-life [29]: 0.5 h

SMILES: CC[C@@H](CO)Nc1cc(C)nc(Oc2c(C)cc(Cl)cc2C)c1C(=O)NC
fraction unbound [33]: 0.045 | IC50 [1]: 31 nM | inhibition in vivo at 3.2 mg/kg (Rattus norvegicus [2]): 63% | inhibition in vivo at 3.2 mg/kg (Rattus norvegicus [3]): 86%

SMILES: CC[C@@H](CO)Nc1cc(C)nc(Oc2c(C)cc(Cl)cc2C)c1C(=O)OC
microsomal CLint [34]: 47 µL/min/mg | IC50 [1]: 6.4 nM | inhibition in vivo at 3.2 mg/kg (Rattus norvegicus [2]): 86% | inhibition in vivo at 3.2 mg/kg (Rattus norvegicus [3]): 111%

SMILES: CCC(CC)Nc1cc(C)nc(Nc2c(C)cc(C)cc2C)c1C
IC50 [1]: 750 nM | pKa [26]: 9.3
